Key:
[1] = molecular target: T1, Aldo-keto reductase family 1 member C3 (Homo sapiens, UniProt P42330); experiment: Inhibition of recombinant AKR1C3 assessed as NADP+ dependent oxidation of S-tetralol by fluorescence assay
T1 sequence (P42330 whole entry): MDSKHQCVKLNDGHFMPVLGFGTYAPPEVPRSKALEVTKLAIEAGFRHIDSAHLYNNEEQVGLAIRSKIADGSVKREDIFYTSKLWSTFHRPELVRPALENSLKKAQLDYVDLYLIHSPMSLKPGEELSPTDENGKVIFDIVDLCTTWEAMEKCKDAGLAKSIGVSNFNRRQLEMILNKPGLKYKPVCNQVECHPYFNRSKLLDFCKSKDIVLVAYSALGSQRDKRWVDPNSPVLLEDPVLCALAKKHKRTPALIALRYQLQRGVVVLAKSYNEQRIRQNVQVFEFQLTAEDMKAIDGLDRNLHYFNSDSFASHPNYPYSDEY

[2] = molecular target: T2, Aldo-keto reductase family 1 member C2 (Homo sapiens, UniProt P52895); experiment: Inhibition of recombinant AKR1C2 assessed as NADP+ dependent oxidation of S-tetralol by fluorescence assay
T2 sequence (P52895 whole entry): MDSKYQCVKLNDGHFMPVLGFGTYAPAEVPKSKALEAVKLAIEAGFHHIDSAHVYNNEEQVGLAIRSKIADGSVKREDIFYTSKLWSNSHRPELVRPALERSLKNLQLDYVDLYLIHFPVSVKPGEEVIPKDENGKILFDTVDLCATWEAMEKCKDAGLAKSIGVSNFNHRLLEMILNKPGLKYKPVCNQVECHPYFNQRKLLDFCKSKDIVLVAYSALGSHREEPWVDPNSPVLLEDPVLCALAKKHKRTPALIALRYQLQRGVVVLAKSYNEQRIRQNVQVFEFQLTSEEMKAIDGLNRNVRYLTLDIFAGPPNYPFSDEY
How it was run: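 Homogeneous recombinant enzyme; continuous oxidation of S-tetralol (at each isoform's KM) with 200 μM NADP+ in 100 mM phosphate pH 7.0, 4% DMSO, 37 °C. Initial velocities compared with solvent control; quadruplicate points over a range of inhibitor concentrations; IC50 from curve fit.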

SMILES | IC50 [1] | IC50 [2]
CC(=O)c1cccc(Nc2cccc(C(=O)O)c2)c1 | 0.56 µM | 36.6 µM
COc1ccc(C(=O)O)c(Nc2ccccc2)c1 | 1.66 µM | 1.49 µM
COc1ccc(C(=O)O)c(Nc2cc(C)cc(C)c2)c1 | 1.73 µM | 3.24 µM
Cc1cccc(Nc2cccc(C(=O)O)c2)c1 | 1.88 µM | 22.9 µM
COc1ccc(Nc2ccc(C(C)=O)cc2C(=O)O)c([N+](=O)[O-])c1 | 0.26 µM | 3.93 µM
CC(=O)c1ccc(Nc2cc(C(=O)O)cc(C(=O)O)c2)c(C(=O)O)c1 | 0.61 µM | 31.6 µM
COc1ccc(Nc2ccc(C(=O)O)cc2)cc1 | 2.21 µM | 22.9 µM
COc1ccc(C(=O)O)c(Nc2ccc([N+](=O)[O-])cc2)c1 | 0.5 µM | 0.19 µM
Cc1ccc(Nc2ccc(C(=O)O)cc2)cc1 | 1.89 µM | 48.2 µM
CC(=O)c1ccc(Nc2ccc(Cl)cc2)c(C(=O)O)c1 | 0.6 µM | 2.23 µM
O=C(O)c1ccccc1Nc1ccc(Cl)cc1 | 0.07 µM | 0.41 µM
COc1ccc(C(=O)O)c(Nc2ccc(C(=O)O)cc2)c1 | 0.69 µM | 0.98 µM
CC(C)(C)c1ccc(Nc2ccc(C(=O)O)cc2)cc1 | 0.93 µM | 10.3 µM
CC(=O)c1ccc(Nc2ccccc2)c(C(=O)O)c1 | 2.53 µM | 3.81 µM
COc1cccc(Nc2ccc(C(=O)O)cc2)c1 | 2.65 µM | 84.4 µM
O=C(O)c1cccc(Nc2cccc(Cl)c2)c1 | 0.46 µM | 7.17 µM
O=C(O)c1cccc(Nc2cccc([N+](=O)[O-])c2)c1 | 0.29 µM | 19.3 µM
O=C(O)c1cccc(Nc2cccc(C(F)(F)F)c2)c1 | 0.32 µM | 16 µM
Cc1cc(C)cc(Nc2cccc(C(=O)O)c2)c1 | 1.08 µM | 44.6 µM
COc1ccc(Nc2cc(OC)ccc2C(=O)O)cc1 | 0.25 µM | 0.91 µM

SMILES | IC50 [1] | IC50 [2]
O=C(O)c1cccc(Nc2ccccc2C(=O)O)c1 | 0.98 µM | 4.16 µM
COc1cc(Nc2ccc(C(=O)O)cc2)cc(OC)c1 | 2.53 µM | 69.9 µM
COc1ccc(C(=O)O)c(Nc2cccc(C(=O)O)c2)c1 | 1.45 µM | 8.38 µM
Cc1cccc(Nc2ccc(C(=O)O)cc2)c1 | 1.67 µM | 21.5 µM
COc1ccc(C(=O)O)c(Nc2cccc([N+](=O)[O-])c2)c1 | 0.08 µM | 0.19 µM
O=C(O)c1cccc(Nc2cc(C(F)(F)F)cc(C(F)(F)F)c2)c1 | 0.25 µM | 19.2 µM
CC(=O)c1ccc(Nc2cccc(Cl)c2)c(C(=O)O)c1 | 1.16 µM | 2.55 µM
O=C(O)c1ccccc1Nc1ccc([N+](=O)[O-])cc1 | 0.16 µM | 0.28 µM
O=C(O)c1cccc(Nc2ccccc2C(F)(F)F)c1 | 0.56 µM | 15.1 µM
O=C(O)c1ccc(Nc2ccc(C(=O)O)cc2)cc1 | 2.37 µM | 6.3 µM
CC(=O)c1ccc(Nc2ccccc2C(F)(F)F)c(C(=O)O)c1 | 1.35 µM | 2.07 µM
CC(=O)c1ccc(Nc2cc(C)cc(C)c2)c(C(=O)O)c1 | 1.82 µM | 10.6 µM
COc1ccc(C(=O)O)c(Nc2ccc(C(C)=O)cc2)c1 | 0.5 µM | 0.27 µM
CC(=O)c1cccc(Nc2ccc(C(C)=O)cc2C(=O)O)c1 | 0.65 µM | 1.88 µM
COc1ccccc1Nc1ccc(C(C)=O)cc1C(=O)O | 3.06 µM | 8.97 µM
O=C(O)c1cccc(Nc2ccccc2[N+](=O)[O-])c1 | 0.15 µM | 4.77 µM
CC(=O)c1ccc(Nc2ccc(C)cc2)c(C(=O)O)c1 | 1.65 µM | 8.23 µM
COc1cc(Nc2ccccc2C(=O)O)cc(OC)c1 | 0.89 µM | 3.4 µM
COc1cc(Nc2cccc(C(=O)O)c2)cc(OC)c1 | 0.36 µM | 56.2 µM
COc1ccc(C(=O)O)c(Nc2cccc(C)c2)c1 | 0.64 µM | 0.87 µM
